Assay results from ChEMBL document CHEMBL5316289, “Structure-Based Rational Design of Small α-Helical Peptides with Broad-Spectrum Activity against Multidrug-Resistant Pathogens” (J Med Chem, 2023).
The source made the active and inactive calls. The calls are words filed in the database; no cut-off is given here. Where a SMILES comes first, the peptide text is derived from it. Bridges are numbered along the chain shown (N, C = ends). [ ]: non-standard residue; d: D form. The star is where a group is joined. X1 = CC[C@H](C)CCCCC(=O)*; Dab = NCC[C@H](N)C(=O)O

Experiments:
Staphylococcus aureus = assay: Bactericidal activity against methicillin resistant Staphylococcus aureus ATCC BAA 1556 assessed as inhibition of bacterial growth at 4 times of MIC incubated for 3 hrs by Time kill assay; assay type: functional
Outline: (§1)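 Aliquots taken every 30 min for 4 h and plated on agar for viable colony counts. Two independent experiments in triplicate.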

Cell membrane [1] = assay: Disruption of cell membrane in Escherichia coli ATCC BAA-2452 assessed as increase in PI fluorescence intensity at 4 times of MIC measured after 1 hrs by PI staining based flow cytometric analysis; assay type: subcellular
Outline: (§2)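 Mid-log E. coli ATCC BAA-2452 grown in Mueller Hinton broth, washed thrice and resuspended at 10^7 CFU/mL in 10 mM Tris pH 7.4. […] Controls: PBS (negative) and 10% Triton X-100 (positive). Triplicate; two-tailed unpaired t-test.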

Cell membrane [2] = assay: Disruption of cell membrane in methicillin resistant Staphylococcus aureus ATCC BAA 1556 assessed as increase in PI fluorescence intensity at 4 times of MIC measured after 1 hrs by PI staining based flow cytometric analysis
Outline: (§3)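 Mid-log cells grown in Mueller Hinton broth, washed in 10 mM Tris pH 7.4, 10^7 CFU/mL, treated at MIC and 4× MIC for 1 h. Pelleted, washed, PI-stained for 15 min at 37 °C in the dark, then counted by flow cytometry for % PI-positive cells. PBS-treated cells as negative control, 10% Triton X-100 as positive control. Run in triplicate; two-tailed unpaired t-test.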

Lipid bilayer = assay: Induction of membrane disruption in mammalian membrane mimic DOPC/cholesterol (10:1) large unilamellar vesicles assessed as induction of dye leakage at 50 ug/ml measured after 100 mins by calcein dye based analysis; assay type: cell membranes; conditions: dose 50.0 µg/ml
Outline: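 LUVs loaded with calcein: DOPC/DOPG 7:3 w/w (bacterial mimic) or DOPC/cholesterol 10:1 w/w (mammalian mimic). Mixed 1:1 by volume with peptide at 5, 10, 20, 30 or 50 μg/mL. Fluorescence (ex 490/em 520 nm) read every 10 min for 100 min. Leakage expressed relative to 10% Triton X-100 lysis (100%), after subtracting liposome background. Triplicate.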

Cell membrane [3] = assay: Disruption of cell membrane in Escherichia coli ATCC BAA-2452 assessed as increase in PI fluorescence intensity at MIC measured after 1 hrs by PI staining based flow cytometric analysis; assay type: subcellular; outline: as §2
Cell membrane [4] = assay: Disruption of cell membrane in methicillin resistant Staphylococcus aureus ATCC BAA 1556 assessed as increase in PI fluorescence intensity at MIC measured after 1 hrs by PI staining based flow cytometric analysis; assay type: subcellular; outline: as §3
Escherichia coli = assay: Bactericidal activity against […] Escherichia coli ATCC BAA 2452 assessed as inhibition of bacterial growth at 4 times of MIC incubated for 2.5 hrs by Time kill assay; assay type: functional; outline: as §1

| SMILES | inhibition (INH) (Staphylococcus aureus) | Activity (Cell membrane [1]) | Activity (Cell membrane [2]) | Activity (Lipid bilayer) | Activity (Cell membrane [3]) | Activity (Cell membrane [4]) | inhibition (INH) (Escherichia coli) |
| --- | --- | --- | --- | --- | --- | --- | --- |
| CCCCCCCCCC(=O)N[C@@H](Cc1c[nH]c2ccccc12)C(=O)N[C@H](CC(N)=O)C(=O)N[C@@H](CC(=O)O)C(=O)N[C@@H]1C(=O)NCC(=O)N[C@@H](CCCN)C(=O)N[C@@H](CC(=O)O)C(=O)N[C@H](C)C(=O)N[C@@H](CC(=O)O)C(=O)NCC(=O)N[C@H](CO)C(=O)N[C@@H]([C@H](C)CC(=O)O)C(=O)N[C@@H](CC(=O)c2ccccc2N)C(=O)O[C@@H]1C | 100% | inactive | inactive | 7% | inactive | inactive |  |
| CC[C@H](C)CCCCC(=O)N[C@@H](CCN)C(=O)N[C@H](C(=O)N[C@@H](CCN)C(=O)N[C@H]1CCNC(=O)[C@H]([C@@H](C)O)NC(=O)[C@H](CCN)NC(=O)[C@H](CCN)NC(=O)[C@H](CC(C)C)NC(=O)[C@@H](Cc2ccccc2)NC(=O)[C@H](CCN)NC1=O)[C@@H](C)O (X1-[Dab]T[Dab][Dab][Dab][dF]L[Dab][Dab]T; lactam 4-C) |  |  |  |  |  |  | 100% |
